Screening data as filed in PubChem BioAssay.
Compounds with a hit are over-represented: about 0.74% of the library has one in this group of screens.
RGS16-Gao HTS: modulators of RGS16 binding to Galphao, primary screen, biochemical, human proteins, multiplexed bead flow cytometry. bead-based flow cytometry RGS16-Galphao binding, fluorescence; actives lie on both sides. binding response (% of control), % at 10 µM. actives 0.38% (n = 220,000);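 further: Galphao activated by GDP with aluminum fluoride before binding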
Biofilm kill mix: clotrimazole potentiators killing C. albicans biofilm, primary screen, 4-compound mixtures; inhibition, % at 7.6 µM; actives 0.02% (n = 120,000); C. albicans biofilm persisters + clotrimazole, fluorescence viability; primary screen in compound mixtures of four per well;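 further: compounds exposed to preformed 24 h biofilms for 48 h; 0% = untreated biofilm control and 100% = clotrimazole plus chlorhexidine kill blank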
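Probe or stimulus – Clotrimazole 50 µg/mL co-treatment · System – C. albicans biofilms · Schedule – 24 h biofilm formation, then 48 h compound exposure, 37 °C · Evaluation – percent inhibition of biofilm viability · Technique – 2-h Alamar Blue fluorescence, 535/590 nm excitation/emission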
RGS8-Gao: RGS8-Galphao binding modulators, primary screen, biochemical, multiplexed bead flow cytometry. Guanine nucleotide-binding protein G(o) subunit alpha (Homo sapiens), P09471. actives 0.34% (n = 220,000). AID 1423, 2008. response (percent of control binding), % at 10 µM. actives lie on both sides; in the data active means response below about 60% or above about 140%; inactive means in between;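 further: Galphao activated as the GDP aluminium fluoride complex binding bead-coupled RGS8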
RGS4-Gao reg: modulators of RGS4 binding to Galphao, primary screen, biochemical, multiplexed bead flow cytometry; Guanine nucleotide-binding protein G(o) subunit alpha (Homo sapiens), P09471; actives lie on both sides; binding response (% of control), % at 10 µM; actives 0.33% (n = 220,000); AID 1415, 2008; in the data active means binding response below about 49% or above about 150%; inactive means in between;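 further: fluorescent Galphao activated with aluminum fluoride binding bead-coupled RGS4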
RGS7-Gao reg: RGS7-Galphao binding modulators, primary screen, biochemical, multiplexed bead flow cytometry. actives lie on both sides. Guanine nucleotide-binding protein G(o) subunit alpha (Homo sapiens), P09471. actives 0.35% (n = 220,000). binding response (% of control), % at 10 µM; in the data active means binding response below about 49% or above about 150%; inconclusive means no clear call, values can overlap the other calls; inactive means in between;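 further: fluorescent Galphao held in activated GDP-AlF4 state binding bead-coupled RGS7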
RGS4-Gao HTS: modulators of RGS–Galpha-o binding, primary screen, biochemical, multiplexed beads, flow cytometry, RGS4/7/8/16/19; shares compounds with RGS16-Gao HTS; multiplexed bead flow cytometry; RGS4–Galpha-o binding response, % at 10 µM; actives 99% (n = 1,600);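 further: fluorescently labeled Galpha-o bound to GDP with aluminium fluoride binding biotinylated RGS beads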
Biotin-avidin: disruption of biotin probe capture by avidin, counter-screen for RGS protein interaction modulators, biochemical, flow cytometry, bead-based; shares compounds with RGS16-Gao HTS; streptavidin beads, fluorescein-biotin binding; inhibition, % at 10 µM; 1,700 tested, under 10 active; AID 1783, 2009;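 active means inhibition above 50%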;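 further: median green fluorescence of gated singlet beads compared with DMSO control wells; 0% = DMSO wells and 100% = complete loss of bead fluorescence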
RGS8-Gao single: RGS8-Galphao binding modulators, confirmation, biochemical, multiplexed bead flow cytometry, single concentration; binding response (% of control), % at 10 µM; bead-based flow cytometry RGS8-Galphao binding, fluorescence; actives lie on both sides; AID 1836, 2009; actives 3% (n = 1,700); shares compounds with RGS16-Gao HTS; in the data active means binding response below about 72% or above about 130%; inactive means in between;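 further: Galphao activated as GDP AlF4 complex before binding bead RGS8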
RGS7-Gao single: RGS7-Galphao binding modulators, confirmation, biochemical, multiplexed bead flow cytometry, single concentration. shares compounds with RGS16-Gao HTS. AID 1837, 2009. response (percent of control binding), % at 10 µM. bead-based flow cytometry RGS7-Galphao binding; actives lie on both sides. actives 7.8% (n = 1,700); in the data active means response below about 75% or above about 130%; inactive means in between;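 further: fluorescent Galphao activated with GDP and aluminum fluoride binding bead-coupled RGS7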
RGS16-Gao single: modulators of RGS16-Galphao protein binding, confirmation, biochemical, single concentration, multiplexed bead flow cytometry. shares compounds with RGS16-Gao HTS. bead-based flow cytometry; actives lie on both sides. response (% of control binding), % at 10 µM. actives 4% (n = 1,700). AID 1838, 2009; in the data active means response below about 74% or above about 130%; inactive means in between;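 further: Galphao activated as the GDP aluminium fluoride complex binding bead-coupled RGS16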
RGS4-Gao single: modulators of RGS4-Galphao protein binding, confirmation, biochemical, single concentration, multiplexed bead flow cytometry. shares compounds with RGS16-Gao HTS. actives lie on both sides. actives 4% (n = 1,700). AID 1840, 2009. binding response (% of control), % at 10 µM; in the data active means binding response below about 74% or above about 130%; inactive means in between
RGS19-Gao conf: regulators of RGS19-Galphao binding, confirmation, biochemical, single point, multiplexed bead flow cytometry | bead-based flow cytometry RGS19-Galphao binding; actives lie on both sides | response (percent of control binding), % at 10 µM | actives 5% (n = 1,700) | shares compounds with RGS16-Gao HTS | AID 1841, 2009; in the data active means response below about 50% or above about 160%; inactive means in between;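 further: 100% = no compound control and 0% = blank background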
Target sequence (P09471 whole entry, looked up): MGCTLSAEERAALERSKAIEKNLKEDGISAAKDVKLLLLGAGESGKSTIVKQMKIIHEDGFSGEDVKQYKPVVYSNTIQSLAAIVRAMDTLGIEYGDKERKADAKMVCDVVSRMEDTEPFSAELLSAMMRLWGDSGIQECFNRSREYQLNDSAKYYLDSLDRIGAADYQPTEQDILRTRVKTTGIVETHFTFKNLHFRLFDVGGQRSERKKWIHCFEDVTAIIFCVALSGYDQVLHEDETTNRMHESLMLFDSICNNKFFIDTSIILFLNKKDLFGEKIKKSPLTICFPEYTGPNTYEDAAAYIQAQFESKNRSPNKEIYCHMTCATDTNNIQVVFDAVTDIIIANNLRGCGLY
Target sequence (P49795 whole entry, looked up): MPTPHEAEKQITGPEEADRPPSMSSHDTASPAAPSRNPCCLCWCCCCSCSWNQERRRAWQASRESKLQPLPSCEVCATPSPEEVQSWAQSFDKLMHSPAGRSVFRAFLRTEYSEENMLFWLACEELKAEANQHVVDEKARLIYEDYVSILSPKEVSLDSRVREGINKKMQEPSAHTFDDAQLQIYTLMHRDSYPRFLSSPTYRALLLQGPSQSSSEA
An asterisk follows results filed as active; [ ] = dose if it differs, or a comment. Unless noted, how the calls were made is not given here.

Cc1ccc2nc(-c3cccnc3)c(NC3CCCCC3)n2c1 was read as RGS16-Gao HTS 203.3*[activator], Biofilm kill mix -2.1, RGS8-Gao 121.3, RGS4-Gao reg 114.1, RGS7-Gao reg 117.0, RGS4-Gao HTS 114.1*, Biotin-avidin -1.3, RGS8-Gao single 107.0, RGS7-Gao single 104.1, RGS16-Gao single 109.8, RGS4-Gao single 104.3 and RGS19-Gao conf 119.5.
CC(C1CCN(Cc2cn(C)nc2-c2cccc(Cl)c2)CC1)N1CCOCC1 (stereo not drawn) was read as RGS16-Gao HTS 95.2, Biofilm kill mix 7.4, RGS8-Gao 101.4, RGS4-Gao reg 101.1 and RGS7-Gao reg 101.2.
For O=C(c1cc([N+](=O)[O-])ccc1N1CCOCC1)N1CCCC1 the results were RGS16-Gao HTS 16.2*, Biofilm kill mix 17.2, RGS8-Gao 64.7, RGS4-Gao reg 84.5, RGS7-Gao reg 86.3, RGS4-Gao HTS 84.5*, Biotin-avidin -1.7, RGS8-Gao single 100.5, RGS7-Gao single 98.2, RGS16-Gao single 98.4, RGS4-Gao single 102.4 and RGS19-Gao conf 96.7.
For Nc1nn(-c2ccccc2Cl)cc1-c1nn[nH]n1 the results were RGS16-Gao HTS 99.1, Biofilm kill mix 20.0, RGS8-Gao 101.8, RGS4-Gao reg 102.9 and RGS7-Gao reg inconclusive.
Screening Cc1onc(-c2ccc(Cl)cc2Cl)c1-c1csc(COc2ccccc2)n1 returned RGS16-Gao HTS 104.5, Biofilm kill mix 15.5, RGS8-Gao 101.5, RGS4-Gao reg 101.3 and RGS7-Gao reg inconclusive.
Screening CN(C)/C=C/C(=O)c1cnc(-c2ccccc2)s1 returned RGS16-Gao HTS 108.7, Biofilm kill mix 15.3, RGS8-Gao 104.5, RGS4-Gao reg 103.0 and RGS7-Gao reg 102.1.
`CCn1c(=O)c(=O)[nH]c2cc(C(=O)N3CCN(Cc4ccc5c(c4)OCO5)CC3)ccc21` gave RGS16-Gao HTS 100.1, Biofilm kill mix 5.7, RGS8-Gao 101.8, RGS4-Gao reg 99.7 and RGS7-Gao reg inconclusive.
Cc1ccc(/C=N/N=C2/NC(=O)CS2)o1 was read as RGS16-Gao HTS 101.6, Biofilm kill mix 19.0, RGS8-Gao 102.3, RGS4-Gao reg 100.0 and RGS7-Gao reg 97.5.
